Source: ChEMBL document CHEMBL1154783, “Study of 1,4-dihydropyridine structural scaffold: discovery of novel sirtuin activators and inhibitors” (2009)
The source made the active and inactive calls. The calls are words filed in the database; no cut-off is given here.

Tests used:
[1] = molecular target: T1, NAD-dependent protein deacetylase sirtuin-2 (Homo sapiens) (UniProt Q8IXJ6); assay: Activation of human SIRT2 expressed in Escherichia coli after 1 hr by fluorescent biochemical assay
T1 sequence (whole entry): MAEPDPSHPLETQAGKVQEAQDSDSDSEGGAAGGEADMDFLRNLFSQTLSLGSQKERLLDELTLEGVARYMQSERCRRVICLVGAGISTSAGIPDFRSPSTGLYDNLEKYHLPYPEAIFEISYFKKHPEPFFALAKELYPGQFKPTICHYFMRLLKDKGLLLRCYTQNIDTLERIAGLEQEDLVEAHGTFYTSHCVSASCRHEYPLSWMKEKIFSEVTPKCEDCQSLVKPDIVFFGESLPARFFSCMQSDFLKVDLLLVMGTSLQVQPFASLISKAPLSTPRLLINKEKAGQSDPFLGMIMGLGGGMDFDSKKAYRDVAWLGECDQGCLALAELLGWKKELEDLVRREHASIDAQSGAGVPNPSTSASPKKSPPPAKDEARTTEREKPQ
In short: (§1)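 Fluor de Lys two-step assay with human SIRT1 (full length, 747 aa), SIRT2 (389 aa) or SIRT3 catalytic fragment ([…]), all expressed in E. coli. Enzyme was set at 1 U/well for SIRT1 and 5 U/well for SIRT2/SIRT3. Developer was then added for 15 min at 37 °C. Read at ex 355/em 460 nm, triplicates, background-subtracted, with autofluorescence controls for activators.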

U937 (Homo sapiens) = assay: Induction of granulocyte differentiation in human U937 cells assessed as increase in phycoerythrine-conjugated CD11c expression at 50 uM after 30 hrs by propidium iodide staining-based FACS analysis
C2C12 [2] = assay: Increase in mitochondrial function in mouse C2C12 cells assessed as enhancement of mitochondrial density at 10 to 50 uM after 16 hrs by green FM dye straining-based fluorescence assay; format: functional, cell-based
In short: (§2)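 C2C12 myoblasts (3000 cells/well) treated for 16 h (overnight), with DMSO as control. Cells then stained with MitoTracker Green FM (200 nM) and fluorescence intensity read after subtracting background from unstained wells.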

MCF7 [3] = assay: Cell cycle arrest in human MCF7 cells assessed as accumulation at G1/S phase at 50 uM after 30 hrs by FACS analysis; format: functional, cell-based
[4] = molecular target: T2, Peroxisome proliferator-activated receptor gamma coactivator 1-alpha (Homo sapiens) (UniProt Q9UBK2); assay: Stimulation of PGC1-alpha-mediated transcriptional activity of mTFA promoter in mouse C2C12 cells expressing NRF1 site after 16 hrs by luciferase reporter gene assay; format: cell-based
T2 sequence (whole entry): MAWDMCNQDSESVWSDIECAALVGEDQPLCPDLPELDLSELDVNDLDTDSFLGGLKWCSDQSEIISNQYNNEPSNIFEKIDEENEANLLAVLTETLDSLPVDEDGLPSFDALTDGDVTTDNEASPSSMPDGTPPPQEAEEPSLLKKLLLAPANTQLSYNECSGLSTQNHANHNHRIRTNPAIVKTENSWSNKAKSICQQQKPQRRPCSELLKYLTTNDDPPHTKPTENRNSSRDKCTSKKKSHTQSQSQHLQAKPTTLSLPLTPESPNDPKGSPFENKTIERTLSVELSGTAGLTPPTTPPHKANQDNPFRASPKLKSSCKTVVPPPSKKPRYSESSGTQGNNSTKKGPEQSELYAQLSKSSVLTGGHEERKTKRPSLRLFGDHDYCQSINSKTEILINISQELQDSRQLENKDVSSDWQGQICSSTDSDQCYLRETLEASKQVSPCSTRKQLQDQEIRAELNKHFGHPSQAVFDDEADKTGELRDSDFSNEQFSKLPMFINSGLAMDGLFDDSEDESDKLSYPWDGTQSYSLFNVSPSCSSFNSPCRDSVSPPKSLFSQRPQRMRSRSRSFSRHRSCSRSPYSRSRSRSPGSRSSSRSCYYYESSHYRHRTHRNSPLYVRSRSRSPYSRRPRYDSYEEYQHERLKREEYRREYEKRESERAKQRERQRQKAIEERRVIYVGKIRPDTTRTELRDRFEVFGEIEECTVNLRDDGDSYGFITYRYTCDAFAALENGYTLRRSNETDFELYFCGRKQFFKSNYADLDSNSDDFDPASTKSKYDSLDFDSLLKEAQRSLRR
In short: (§3)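 C2C12 myoblasts in DMEM with 10% heat-inactivated FCS were reverse-transfected (Lipofectamine) with a luciferase reporter carrying either the wild-type mTFA promoter or a mutant lacking the NRF1 site. Cells plated at 3000/well and treated for 16 h (overnight). Luciferase activity compared with DMSO-treated cells by Student's t-test.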

[5] = molecular target: T3, NAD-dependent protein deacetylase sirtuin-3, mitochondrial (Homo sapiens) (UniProt Q9NTG7); assay: Inhibition of human SIRT3 expressed in Escherichia coli at 50 uM after 1 hr by fluorescent biochemical assay; in short: as §1
T3 sequence (whole entry): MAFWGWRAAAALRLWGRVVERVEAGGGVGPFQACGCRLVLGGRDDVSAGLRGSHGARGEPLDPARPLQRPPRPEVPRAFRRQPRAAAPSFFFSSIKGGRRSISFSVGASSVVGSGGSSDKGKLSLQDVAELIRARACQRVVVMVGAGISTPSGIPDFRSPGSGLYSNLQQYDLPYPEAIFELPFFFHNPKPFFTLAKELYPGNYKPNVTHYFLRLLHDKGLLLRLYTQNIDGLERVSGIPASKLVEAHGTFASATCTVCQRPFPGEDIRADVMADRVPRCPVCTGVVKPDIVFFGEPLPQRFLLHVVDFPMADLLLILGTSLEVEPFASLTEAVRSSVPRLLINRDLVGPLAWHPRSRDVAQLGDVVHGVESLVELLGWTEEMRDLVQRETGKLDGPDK

U-937 [6] = assay: Cell cycle arrest in human U937 cells assessed as accumulation at G1/S phase at 50 uM after 30 hrs by FACS analysis; format: functional, cell-based
In short: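 U937 cells given 50 μM for 30 h. 2.5 × 10^5 cells lysed in hypotonic buffer (0.1% Triton X-100, 0.1% sodium citrate, 50 μg/mL PI, RNase A) for 30 min in the dark, then DNA content measured by flow cytometry. Done in triplicate.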

[7] = molecular target: T3, NAD-dependent protein deacetylase sirtuin-3, mitochondrial (Homo sapiens); assay: Activation of human SIRT3 expressed in Escherichia coli after 1 hr by fluorescent biochemical assay; in short: as §1
[8] = molecular target: T4, NAD-dependent protein deacetylase sirtuin-1 (Homo sapiens) (UniProt Q96EB6); assay: Inhibition of human SIRT1 expressed in Escherichia coli at 50 uM after 1 hr by fluorescent biochemical assay; in short: as §1
T4 sequence (whole entry): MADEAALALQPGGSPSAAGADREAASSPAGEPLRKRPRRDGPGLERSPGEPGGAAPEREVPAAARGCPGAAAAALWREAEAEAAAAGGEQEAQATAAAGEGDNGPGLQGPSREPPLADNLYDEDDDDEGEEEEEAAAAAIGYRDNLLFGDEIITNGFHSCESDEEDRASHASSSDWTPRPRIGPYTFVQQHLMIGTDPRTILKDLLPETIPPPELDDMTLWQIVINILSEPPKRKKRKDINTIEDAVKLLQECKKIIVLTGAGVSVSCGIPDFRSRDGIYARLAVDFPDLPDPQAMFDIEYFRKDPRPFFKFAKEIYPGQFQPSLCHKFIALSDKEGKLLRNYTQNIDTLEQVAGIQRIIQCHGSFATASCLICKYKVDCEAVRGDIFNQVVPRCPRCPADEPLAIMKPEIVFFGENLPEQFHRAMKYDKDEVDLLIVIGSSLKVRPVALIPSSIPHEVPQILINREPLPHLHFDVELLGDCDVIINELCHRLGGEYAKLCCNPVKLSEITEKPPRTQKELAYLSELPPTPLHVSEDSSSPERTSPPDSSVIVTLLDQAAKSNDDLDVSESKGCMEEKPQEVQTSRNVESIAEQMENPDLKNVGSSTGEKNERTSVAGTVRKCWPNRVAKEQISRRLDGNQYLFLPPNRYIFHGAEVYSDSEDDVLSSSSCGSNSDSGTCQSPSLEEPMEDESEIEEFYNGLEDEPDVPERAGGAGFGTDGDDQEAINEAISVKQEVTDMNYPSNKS

[9] = molecular target: T4, NAD-dependent protein deacetylase sirtuin-1 (Homo sapiens); assay: Activation of human SIRT1 expressed in Escherichia coli after 1 hr by fluorescent biochemical assay; in short: as §1
MCF7 [10] = assay: Induction of apoptosis in human MCF7 cells assessed as caspase 3/7 activity at 50 uM after 30 hrs by FACS analysis; format: functional, cell-based
C2C12 [11] = assay: Stimulation of transcriptional activity of mTFA promoter in mouse C2C12 cells after 16 hrs by luciferase reporter gene assay; format: functional, cell-based; in short: as §3
[12] = molecular target: T1, NAD-dependent protein deacetylase sirtuin-2 (Homo sapiens); assay: Inhibition of human SIRT2 expressed in Escherichia coli at 50 uM after 1 hr by fluorescent biochemical assay; in short: as §1
U-937 [13] = assay: Induction of apoptosis in human U937 cells assessed as caspase 3/7 activity at 50 uM after 30 hrs by FACS analysis; format: functional
In short: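 U937 cells given 50 μM for 30 h. Apoptosis measured as caspase 3-7 activity by FACS.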

MCF7 [14] = assay: Induction of granulocyte differentiation in human MCF7 cells assessed as increase in phycoerythrine-conjugated CD11c expression at 50 uM after 30 hrs by propidium iodide staining-based FACS analysis; format: functional, cell-based
U-937 [15] = assay: Induction of granulocyte differentiation in human U937 cells assessed as increase in phycoerythrine-conjugated CD11c expression at 50 uM after 30 hrs by propidium iodide staining-based FACS analysis; format: functional
In short: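 U937 cells given 50 μM for 30 h, then stained with CD11c-PE (or PE-mouse IgG1 control) for 30 min at 4 °C in the dark. Cells were resuspended in PBS with PI (0.25 μg/mL) and analyzed by FACS, with PI-positive cells excluded. Readout: CD11c+/PI− cells.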

C2C12 [16] = assay: Increase in mitochondrial function in mouse C2C12 cells assessed as enhancement of mitochondrial density at 50 uM after 16 hrs by green FM dye straining-based fluorescence assay; format: functional, cell-based; in short: as §2
[17] = Inhibition of human MSC senescence assessed as appearance of senescence-associated beta-galactosidase positive cells at 50 uM after 48 hrs by optic microscopy relative to control; format: functional; parameters: scale not given: the % may be the effect or the level left
In short: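 Primary human MSC cultured 30 days (ninth passage), 3 × 10^5 cells/well, treated at 50 μM for 48 h. Cells fixed in 2% formaldehyde/0.2% glutaraldehyde, then stained overnight at 37 °C in pH 6 citrate/phosphate buffer with ferro/ferricyanide and 1 mg/mL X-Gal. Blue cells counted as % of total, with the control set as 100%.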

[18] = molecular target: T1, NAD-dependent protein deacetylase sirtuin-2 (Homo sapiens); assay: Activation of human SIRT2 expressed in Escherichia coli at 1 to 50 uM after 1 hr by fluorescent biochemical assay; in short: as §1

Activity [5]	EC150 [7]	inhibition [8]	Activity [9]	inhibition [12]	Structure (SMILES)	Activity (U937 (Homo sapiens))	Activity (MCF7 [3])	Activity (U-937 [6])	Activity (MCF7 [10])	Activity (U-937 [13])	Activity [17]	also measured
inactive	50 µM	inactive	Dose-dependent effect	inactive	CCOC(=O)C1=CN(Cc2ccccc2)C=C(C(=O)OCC)C1c1ccccc1	inactive	inactive	Active	inactive	–	–	EC150 [1]: 25 µM; Activity (C2C12 [2]): Active; Activity [4]: Dose-dependent effect; EC150 [9]: 1 µM; Activity (C2C12 [11]): inactive
–	–	76.6%	–	49.6%	CCOC(=O)C1=CN(CCc2ccccc2)C=C(C(=O)OCC)C1c1ccccc1	–	inactive	–	inactive	3%	–	Activity (MCF7 [14]): inactive; Activity (U-937 [15]): 12.3%
–	–	–	–	–	Oc1ccc(/C=C/c2cc(O)cc(O)c2)cc1 [RESVERATROL]	–	–	–	–	–	50%	Activity (C2C12 [16]): Active
–	–	–	–	53.7%	CCOC(=O)C1=CN(C2CC2)C=C(C(=O)OCC)C1c1ccccc1	inactive	inactive	–	inactive	3%	–	–
inactive	> 50 µM	inactive	Dose-dependent effect	inactive	NC(=O)C1=CN(Cc2ccccc2)C=C(C(N)=O)C1c1ccccc1	inactive	inactive	Active	inactive	–	65%	Activity [18]: inactive
inactive	50 µM	inactive	Dose-dependent effect	inactive	O=C(O)C1=CN(Cc2ccccc2)C=C(C(=O)O)C1c1ccccc1	inactive	inactive	Active	inactive	–	70%	EC150 [1]: 15 µM; EC150 [9]: 1 µM
–	–	63.6%	–	51.3%	CCOC(=O)C1=CN(c2ccccc2)C=C(C(=O)OCC)C1c1ccccc1	inactive	inactive	–	inactive	3%	–	–
–	–	86.6%	–	–	O=C(O)C1=CN(c2ccccc2)C=C(C(=O)O)C1c1ccccc1	–	–	–	–	–	–	–
–	–	89.1%	–	–	NC(=O)C1=CN(c2ccccc2)C=C(C(N)=O)C1c1ccccc1	–	–	–	–	–	–	–
